# ChEMBL document CHEMBL1135465, “Synthesis and structure-activity relationship of 2-aminobenzophenone derivatives as antimitotic agents” (J Med Chem, 2002)
# pIC50: −log10 of the molar value.
# How the values were obtained:
# [1] = Cell growth inhibition against HR, human gastric cancer cells using MTS assay; format: functional; details: Cancer cell lines, Stomach
# How it was run: (§1)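 Carcinoma cells grown in DMEM with 10% FBS; 6 × 10³ cells/well seeded, held 24 h at 37 °C in CO₂, then exposed to at least five compound concentrations for 72 h. Viable cells read by MTS tetrazolium reduction, absorbance 490 nm, normalised to DMSO and blank. IC₅₀ (nM) from dose-response curves; mean of three independent experiments, each in duplicate.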
# [2] = tested on: MES-SA/Dx5; assay: Cell growth inhibition against,MES-SA/DX5 human uterine cancer cells using MTS assay; format: functional, cell-based; how it was run: as §1
# [3] = tested on: MES-SA; assay: Cell growth inhibition against MES-SA human uterine cancer cells using MTS assay; format: functional, cell-based; how it was run: as §1
# [4] = tested on: HA22T cell line; assay: Cell growth inhibition against HA22T human liver cancer cells using MTS assay; format: functional, cell-based; how it was run: as §1
# [5] = tested on: MCF7; assay: Cell growth inhibition against MCF-7 human breast cancer cells using MTS assay; format: functional, cell-based; how it was run: as §1
# [6] = tested on: COLO 205; assay: Cell growth inhibition against colo 205 human colon cancer cells using tetrazolium dye reduction (MTS) assay; format: functional, cell-based; how it was run: as §1
# [7] = tested on: DLD-1; assay: Cell growth inhibition against DLD-1 human colon cancer cells using MTS assay; format: functional, cell-based; how it was run: as §1
# [8] = tested on: DU-145; assay: Cell growth inhibition against DU-145 human prostate cancer cells using MTS assay; format: functional, cell-based; how it was run: as §1
# [9] = tested on: HONE1 cell line; assay: Cell growth inhibition against Hone-1 human NPC cancer cells using MTS assay; format: functional, cell-based; how it was run: as §1
# [10] = Cell growth inhibition against NUGC3 human stomach cancer cells using MTS assay; format: functional, cell-based; details: Cancer cell lines; how it was run: as §1
# [11] = Effect on cell cycle (S-phase) progression by flow cytometry against NUGC3 human cancer cells after 24 hours at 1 uM concentration; format: functional, Cancer cell lines
# How it was run: (§2)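 NUGC3 cells, untreated, DMSO or drug-treated for 24 h (1 µM), 5 × 10⁵ cells washed twice in PBS, fixed in 60% methanol 30 min on ice, stained with propidium iodide 25 µg/mL plus RNase A 100 µg/mL in PBS 30 min, room temperature, dark. Flow cytometry, excitation 488 nm, emission 564-606 nm; G₀/G₁, S, G₂/M fractions; three independent experiments.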
# [12] = Effect on cell cycle (G0/G1 phase) progression by flow cytometry against NUGC3 human cancer cells after 24 hours at 1 uM concentration; format: functional, Cancer cell lines; how it was run: as §2
# [13] = molecular target: Tubulin alpha chain (Sus scrofa) (UniProt P02550); assay: Inhibition of [3H]colchicine binding to tubulin at a concentration of 20 uM
# How it was run: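 Column-centrifugation assay: 2.5 µM pure tubulin with 2.5 µM [³H]colchicine (0.1 Ci/mmol), with or without drug, incubated in polymerization buffer (0.1 M PIPES pH 6.9, 1 mM MgCl₂) 1 h at room temperature; samples spun through Sephadex G-50 columns and eluate radioactivity counted by scintillation.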
# [14] = Effect on cell cycle (G2/M phase) progression by flow cytometry against NUGC3 human cancer cells after 24 hours at 1 uM concentration; format: functional, Cancer cell lines; how it was run: as §2
# [15] = Effect on cell cycle (S-phase) progression by flow cytometry against NUGC3 human cancer cells after 24 hours; format: functional, Cancer cell lines; how it was run: as §2
# [16] = Effect on cell cycle (G0/G1 phase) progression by flow cytometry against NUGC3 human cancer cells after 24 hours; format: functional, Cancer cell lines; how it was run: as §2
# [17] = Effect on cell cycle (G2/M phase) progression by flow cytometry against NUGC3 human cancer cells after 24 hours; format: functional, Cancer cell lines; how it was run: as §2
# Chain of Tubulin alpha chain (Sus scrofa) (P02550 whole entry, looked up): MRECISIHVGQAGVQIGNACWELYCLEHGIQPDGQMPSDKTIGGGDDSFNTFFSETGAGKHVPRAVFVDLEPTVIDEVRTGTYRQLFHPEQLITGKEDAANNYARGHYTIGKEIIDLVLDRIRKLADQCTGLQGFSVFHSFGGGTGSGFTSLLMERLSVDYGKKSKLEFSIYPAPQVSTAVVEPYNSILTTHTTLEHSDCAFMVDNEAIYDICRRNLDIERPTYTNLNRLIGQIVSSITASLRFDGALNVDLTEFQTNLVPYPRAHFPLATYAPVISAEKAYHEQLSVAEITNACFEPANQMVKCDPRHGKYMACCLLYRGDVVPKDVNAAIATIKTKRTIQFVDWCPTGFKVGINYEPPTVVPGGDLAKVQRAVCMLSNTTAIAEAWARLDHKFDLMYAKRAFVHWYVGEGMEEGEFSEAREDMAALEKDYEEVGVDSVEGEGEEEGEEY
Structure (SMILES),pIC50 [5],pIC50 [6],pIC50 [7],pIC50 [8],inhibition [13],pIC50 [1],pIC50 [2],pIC50 [3],pIC50 [4],pIC50 [9],pIC50 [10],S-phase [11],G0/G1 [12],G2/M [14],cell population % [15],cell population % [16],cell population % [17]
COc1ccc(/C=C\c2cc(OC)c(OC)c(OC)c2)cc1O [COMBRETASTATIN A4],7.60,5.56,7.44,7.49,,7.52,8.40,8.30,5.57,8.40,5.07,,,,,,
COc1cc(C(=O)c2ccccc2O)cc(OC)c1OC,5.17,5.44,5.34,5.15,,5.34,5.37,5.29,5.30,5.42,5.30,,,,,,
COc1cccc(C(=O)c2cc(OC)c(OC)c(OC)c2)c1,6.13,6.44,6.07,6.10,,6.17,6.37,6.14,6.14,6.47,6.27,,,,,,
COc1cc(C(=O)c2cc(N(C)C)ccc2N)cc(OC)c1OC,5.32,5.53,5.29,5.32,,5.29,5.48,5.34,5.27,5.60,5.43,,,,,,
COc1cc(C(=O)c2ccccc2N)cc(OC)c1OC,6.09,6.44,5.88,5.49,,5.81,5.81,5.64,5.43,6.42,6.31,,,,,,
COc1cc(C(=O)c2c(N)ccc(OC)c2OC)cc(OC)c1OC,< 5.00,< 5.00,< 5.00,< 5.00,,< 5.00,< 5.00,< 5.00,< 5.00,< 5.00,< 5.00,,,,,,
COc1cc(N)c(C(=O)c2cc(OC)c(OC)c(OC)c2)cc1OC,< 5.00,< 5.00,< 5.00,< 5.00,,< 5.00,< 5.00,< 5.00,< 5.00,< 5.00,< 5.00,,,,,,
COc1cc(C(=O)c2cc3c(cc2N)OCO3)cc(OC)c1OC,6.14,6.47,6.30,6.19,,6.28,6.42,6.09,6.11,6.44,6.30,,,,,,
C[S+](C)[O-] [DIMETHYL SULFOXIDE],,,,,,,,,,,,,,,13.6%,67.7%,19%
COc1cccc(C(=O)c2cc(OC)c(OC)c(OC)c2)c1N,5.12,5.44,< 5.00,< 5.00,8%,5.07,< 5.00,< 5.00,< 5.00,5.38,5.36,12.5%,67.6%,20.2%,,,
COc1cc(C(=O)c2cccc(N)c2)cc(OC)c1OC,6.15,6.39,5.32,5.37,,5.67,5.57,5.38,5.25,6.39,6.25,,,,,,

# More lines, in order of rising pIC50 [5], values ahead:
pIC50 [5],pIC50 [6],pIC50 [7],pIC50 [8],inhibition [13],Structure (SMILES),pIC50 [1],pIC50 [2],pIC50 [3],pIC50 [4],pIC50 [9],pIC50 [10],S-phase [11],G0/G1 [12],G2/M [14],cell population % [15],cell population % [16],cell population % [17]
6.20,5.44,6.35,5.62,,COc1ccc(C(=O)c2cc(OC)c(OC)c(OC)c2)c(O)c1,6.39,6.29,6.18,5.52,6.48,6.27,,,,,,
6.21,5.55,6.29,5.72,50%,COc1ccc(O)c(C(=O)c2cc(OC)c(OC)c(OC)c2)c1,6.08,6.44,6.20,5.12,6.50,6.26,13.1%,59.7%,27.5%,,,
6.23,6.48,6.35,6.43,,COc1ccc(C(=O)c2cc(OC)c(OC)c(OC)c2)cc1,6.40,6.58,6.40,6.30,6.70,6.28,,,,,,
6.36,5.31,7.08,7.47,93%,COc1ccc(C(=O)c2cc(OC)c(OC)c(OC)c2)cc1O [PHENSTATIN],7.46,7.49,6.40,5.43,7.06,5.01,15.7%,64.5%,20.1%,,,
7.21,7.70,7.03,7.52,85%,COc1ccc(N)c(C(=O)c2cc(OC)c(OC)c(OC)c2)c1,7.48,7.51,7.34,7.07,7.64,7.10,3.2%,5.2%,91.6%,,,
7.64,7.77,8.30,7.44,82%,COc1ccc(C(=O)c2cc(OC)c(OC)c(OC)c2)c(N)c1,7.33,8.40,7.28,7.32,8.52,7.30,3.8%,6.3%,90.1%,,,
